The target of data set [1] is T1, Peroxisome proliferator-activated receptor gamma (Homo sapiens) (UniProt P37231).
T1 sequence (whole entry): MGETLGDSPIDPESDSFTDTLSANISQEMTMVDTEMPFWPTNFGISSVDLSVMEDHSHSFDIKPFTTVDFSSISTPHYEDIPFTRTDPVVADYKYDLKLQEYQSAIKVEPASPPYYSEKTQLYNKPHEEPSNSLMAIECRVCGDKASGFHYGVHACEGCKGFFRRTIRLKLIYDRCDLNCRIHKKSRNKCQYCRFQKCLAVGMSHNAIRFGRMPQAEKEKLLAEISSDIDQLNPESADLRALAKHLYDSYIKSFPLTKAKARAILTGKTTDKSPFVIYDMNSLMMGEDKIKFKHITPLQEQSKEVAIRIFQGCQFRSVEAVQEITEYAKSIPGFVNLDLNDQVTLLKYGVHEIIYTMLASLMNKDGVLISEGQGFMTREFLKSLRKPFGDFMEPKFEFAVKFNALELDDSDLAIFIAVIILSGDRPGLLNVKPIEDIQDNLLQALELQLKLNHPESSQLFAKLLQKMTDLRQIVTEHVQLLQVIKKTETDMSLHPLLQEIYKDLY
The data set can be described thus: Modulation of full-length human pSG5-fused PPARgamma expressed in MG-63 cells co-expressing pGV-P2-PPRE after 24 hrs by luciferase reporter gene based transactivation assay relative to 5-(4-{[6-(4-hydroxy-3,5-dimethylphenoxy)-1-methyl-1H-benzimidazol- 2-yl]methoxy}benzyl)-1,3-thiazolidine-2,4-dione. It counts as cell-based. An outline of the steps: (§1)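 MG-63 cells transiently co-transfected (Lipofectamine, 4 h, serum- and antibiotic-free) with pSG5-hPPARγ and pGV-P2-PPRE luciferase reporter, replated at 40,000 cells/well. After 24 h and medium change, exposed to graded compound concentrations for 20 h. Luciferase luminescence read as the output.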

Data set [2] has as its target T2, Peroxisome proliferator-activated receptor gamma (Homo sapiens, UniProt P37231).
T2 sequence (P37231 whole entry): T1 sequence (whole entry)
The data set can be described thus: Modulation of full-length human pSG5-fused PPARgamma expressed in MG-63 cells co-expressing pGV-P2-PPRE after 24 hrs by luciferase reporter gene based transactivation assay. It counts as cell-based. An outline of the steps:
as §1

For data set [3], the system named is Rattus norvegicus. Briefly: Antidiabetic activity in Zucker diabetic fatty rat assessed as reduction of non-fasting plasma glucose level at >1 mg/kg, po qd for 12 days. It counts as functional. A digest of the protocol: (§2)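 Female ZDF rats, 5 weeks old on arrival, acclimatised over 1 week on MR-DBT chow with 10% lard. Randomised on Day -1 by BW, PG, insulin and blood indices. Once-daily oral gavage in 0.5% methylcellulose at 0.01–100 mg/kg for 12 days, n = 5. BW recorded daily. Tail-vein plasma taken Day 12 for glucose, TG, FFA and insulin kits. Dunnett vs vehicle.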

Data set [4] in a line: Oral bioavailability in Fischer rat at 10 mg/kg. It counts as ADME, organism-based. The following applies: in vivo. A digest of the protocol:
(§3)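 Male Fischer rats, fasted overnight, received the potassium salt at 10 mg/kg (5 mg/mL, 2 mL/kg). Vehicle was 20% HCO-60 in saline orally or 5% HCO-60 intravenously. Jugular-vein blood was taken and plasma drug measured by LC-MS/MS. Non-compartmental PK analysis; oral n = 4.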

The nature of data set [5]: Terminal half life in Fischer rat at 10 mg/kg, iv. It counts as ADME, organism-based. Further details: dose 10 mg/kg, route intravenous. As to conditions: in vivo, read-out: beta t1/2 (converted). A digest of the protocol: as §3
Data set [6] in a line: Solubility of the compound in JP2 at pH 6.8. It counts as physicochemical. As to conditions: JP2, pH 6.8. An outline of the steps:
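Solubility was measured in JP2 medium at pH 6.8.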

Data set [7] in a line: Total clearance in Fischer rat at 10 mg/kg, iv. The following applies: in vivo. The data set is classed as ADME, organism-based. Also noted: dose 10 mg/kg, route intravenous. A digest of the protocol: as §3
Data set [8] relates to Rattus norvegicus. Briefly: Toxicity in Zucker diabetic fatty rat assessed as increase in body weight at >1 mg/kg, po qd for 12 days. It counts as organism-based. The following applies: in vivo, 288 h. An outline of the steps:
as §2

The test system of data set [9] is Rattus norvegicus. Briefly: Toxicity in Wistar-Imamichi rat assessed as increase in body weight at 30 to 100 mg/kg, po qd for 14 days. The data set is classed as organism-based. The following applies: in vivo, 336 h. Further details: dose 30-100 mg/kg, route oral. A digest of the protocol:
(§4)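 Female Wistar–Imamichi rats, 7 weeks old on arrival, randomised by BW. Once-daily oral gavage in 0.5% methylcellulose for 14 days, n = 5, BW recorded daily. On Day 14, 0.05% Evans blue was given i.v. (0.1 mL/100 g) and aortic blood drawn at 10 min. Heart weighed. Plasma TCA-deproteinised, sonicated, A620 read, and plasma volume computed from an EB calibration curve.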

Data set [10] has as its system Rattus norvegicus. The data set can be described thus: Toxicity in Wistar-Imamichi rat assessed as increase heart weight at 100 mg/kg, po qd for 14 days. It counts as organism-based. Further details: dose 100 mg/kg, route oral. As to conditions: in vivo, 336 h. A digest of the protocol: as §4
Data set [11] relates to Rattus norvegicus. The data set can be described thus: Toxicity in Wistar-Imamichi rat assessed as increase plasma volume at 100 mg/kg, po qd for 14 days. The data set is classed as organism-based. Further details: dose 100 mg/kg, route oral. As to conditions: in vivo, 336 h. An outline of the steps:
as §4

With `CCc1ccc2ccccc2c1CNC(=O)c1c(OC)cc(O)c2c1OC1=CC(O)=C(C(C)=O)C(=O)[C@]12C`, the Emax in data set [1] was 39%. The EC50 in [2] came to 3.7 nM.

In [1], `COc1cc(O)c2c(c1C(=O)NCc1c(C)ccc3c(F)cccc13)OC1=CC(O)=C(C(C)=O)C(=O)[C@]12C` displayed an Emax of 39%. Besides, the EC50 in [2] is 16 nM.

For the compound `COc1cc(O)c2c(c1C(=O)NCc1c(C)ccc3cc(F)ccc13)OC1=CC(O)=C(C(C)=O)C(=O)[C@]12C`, the Emax in data set [1] came out at 28%. The compound also came in with an EC50 in [2] of 27 nM.

For `COc1cc(O)c2c(c1C(=O)NCc1c(C)ccc3c(Cl)cccc13)OC1=CC(O)=C(C(C)=O)C(=O)[C@]12C`, the Emax in data set [1] worked out at 59%. A half-maximal effect in [2] (EC50) was put at 170 nM.

In [1], `COc1cc(O)c2c(c1C(=O)NCc1c(C)ccc3ccc(Cl)cc13)OC1=CC(O)=C(C(C)=O)C(=O)[C@]12C` yielded an Emax of 44%. The EC50 in data set [2] is 4.9 nM.

For the compound `CCCCc1ccc2ccccc2c1CNC(=O)c1c(OC)cc(O)c2c1OC1=CC(O)=C(C(C)=O)C(=O)[C@]12C`, in data set [1], the Emax stood at 22%. The compound further had an EC50 in [2] of 59 nM.

In data set [1], `COc1cc(O)c2c(c1C(=O)NCc1c(C)ccc3ccc(F)cc13)OC1=CC(O)=C(C(C)=O)C(=O)[C@]12C` displayed an Emax of 40%. The compound also had an EC50 in data set [2] of 65 nM.

On to `CCc1cc(F)c2ccccc2c1CNC(=O)c1c(OC)cc(O)c2c1OC1=CC([O-])=C(C(C)=O)C(=O)[C@]12C.[K+]`, for which the Activity in data set [3] is under 200 mg/dL; in data set [8] it was “Toxic”; in data set [9], “Toxic”; in [10], “Non-toxic”; in data set [11] it was “Non-toxic”. In data set [4], this compound showed a bioavailability of 58%. Moreover, in data set [5], the half-life was 4 h. In data set [6], the concentration in solution (solubility) was 910 µg/mL. The compound also gave a clearance in [7] of 6.98 mL/min/kg.

In [1], `COc1cc(O)c2c(c1C(=O)NCc1c(C)ccc3cc(Cl)ccc13)OC1=CC(O)=C(C(C)=O)C(=O)[C@]12C` yielded an Emax of 26%. The same compound yielded an EC50 in data set [2] of 56 nM.

(Values after ChEMBL document CHEMBL2040760, “Synthesis and biological evaluation of novel (-)-Cercosporamide derivatives as potent selective PPARγ modulators” (Eur J Med Chem, 2012).)
